These results are taken from ChEMBL document CHEMBL2321771, “Inhibition of Ebola Virus Infection: Identification of Niemann-Pick C1 as the Target by Optimization of a Chemical Probe” (ACS Med Chem Lett, 2013).

Each structure is given as a SMILES string. Calls of active or inactive are those of the source. No cut-off for these calls is given here.

Assay [1] addresses T1, NPC intracellular cholesterol transporter 1 (Mus musculus) (UniProt O35604).
T1 sequence (whole entry): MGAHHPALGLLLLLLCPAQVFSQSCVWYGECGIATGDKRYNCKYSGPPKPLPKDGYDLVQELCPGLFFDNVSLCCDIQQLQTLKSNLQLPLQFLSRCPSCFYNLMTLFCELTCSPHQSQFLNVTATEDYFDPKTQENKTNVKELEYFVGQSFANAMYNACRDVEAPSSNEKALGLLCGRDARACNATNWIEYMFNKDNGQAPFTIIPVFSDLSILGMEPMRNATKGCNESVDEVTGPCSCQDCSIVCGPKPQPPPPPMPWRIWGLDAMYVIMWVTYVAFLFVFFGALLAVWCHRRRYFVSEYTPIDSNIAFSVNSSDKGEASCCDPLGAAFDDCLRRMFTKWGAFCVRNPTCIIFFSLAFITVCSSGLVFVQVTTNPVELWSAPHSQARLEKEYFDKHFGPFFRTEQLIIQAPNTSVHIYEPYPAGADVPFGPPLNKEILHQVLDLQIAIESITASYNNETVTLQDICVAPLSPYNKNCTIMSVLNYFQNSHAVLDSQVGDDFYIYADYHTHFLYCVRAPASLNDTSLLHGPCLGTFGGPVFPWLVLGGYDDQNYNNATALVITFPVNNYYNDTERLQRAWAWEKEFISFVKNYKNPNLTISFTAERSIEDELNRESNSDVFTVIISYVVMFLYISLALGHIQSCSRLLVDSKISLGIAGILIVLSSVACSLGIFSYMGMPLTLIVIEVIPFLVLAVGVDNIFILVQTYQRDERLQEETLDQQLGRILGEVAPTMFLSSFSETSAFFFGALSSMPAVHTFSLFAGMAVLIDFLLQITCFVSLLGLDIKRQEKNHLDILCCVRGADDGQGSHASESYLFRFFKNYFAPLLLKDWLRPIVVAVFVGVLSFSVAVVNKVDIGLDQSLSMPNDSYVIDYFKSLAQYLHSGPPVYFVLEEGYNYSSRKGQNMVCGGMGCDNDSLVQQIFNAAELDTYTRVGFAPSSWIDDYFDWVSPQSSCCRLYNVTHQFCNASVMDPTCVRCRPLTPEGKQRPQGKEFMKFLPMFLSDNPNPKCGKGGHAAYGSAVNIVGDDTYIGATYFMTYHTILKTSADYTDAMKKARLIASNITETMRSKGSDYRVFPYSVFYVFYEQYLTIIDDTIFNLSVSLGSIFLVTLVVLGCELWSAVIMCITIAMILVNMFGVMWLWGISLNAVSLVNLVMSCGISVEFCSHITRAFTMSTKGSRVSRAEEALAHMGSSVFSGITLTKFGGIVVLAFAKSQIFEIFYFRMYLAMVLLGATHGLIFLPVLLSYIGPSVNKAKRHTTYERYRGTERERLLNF
Put plainly: Inhibition of mouse NPC1 interaction to Ebola virus GP expressed in LE/LY membrane of CHO cells by immunoblotting. In kind it is cell-based. Summed up:
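Late endosome/lysosome membranes from NPC1-null CHO cells, or the same cells stably expressing mouse NPC1, were immobilized on ELISA plates. They were incubated with protease-cleaved Ebola GP in the presence of test compound at specified concentrations. After washing off unbound GP, membranes were solubilized in NP40 and bound GP was detected by GP1-antibody immunoblot. Results are representative of six experiments.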

Assay [2] concerns Vesicular stomatitis virus. Put plainly: Antiviral activity against Vesicular stomatitis virus by cell based luciferase reporter gene assay. Format: functional, organism-based. A general note: Reporter assays use an easily measured gene product as a stand-in for the process of interest.
A further assay concerns Lassa virus. The assay is described as follows: Antiviral activity against Lassa virus by cell based luciferase reporter gene assay. The following applies: Mammarenavirus lassaense. In kind it is functional, organism-based.
The subject of another assay is Ebolavirus. Put plainly: Antiviral activity against Ebola virus by cell based luciferase reporter gene assay. Conditions: Orthoebolavirus. Format: functional, Ebola virus sp.
Assay [3] addresses T2, NPC intracellular cholesterol transporter 1 (Homo sapiens) (UniProt O15118).
T2 sequence (whole entry): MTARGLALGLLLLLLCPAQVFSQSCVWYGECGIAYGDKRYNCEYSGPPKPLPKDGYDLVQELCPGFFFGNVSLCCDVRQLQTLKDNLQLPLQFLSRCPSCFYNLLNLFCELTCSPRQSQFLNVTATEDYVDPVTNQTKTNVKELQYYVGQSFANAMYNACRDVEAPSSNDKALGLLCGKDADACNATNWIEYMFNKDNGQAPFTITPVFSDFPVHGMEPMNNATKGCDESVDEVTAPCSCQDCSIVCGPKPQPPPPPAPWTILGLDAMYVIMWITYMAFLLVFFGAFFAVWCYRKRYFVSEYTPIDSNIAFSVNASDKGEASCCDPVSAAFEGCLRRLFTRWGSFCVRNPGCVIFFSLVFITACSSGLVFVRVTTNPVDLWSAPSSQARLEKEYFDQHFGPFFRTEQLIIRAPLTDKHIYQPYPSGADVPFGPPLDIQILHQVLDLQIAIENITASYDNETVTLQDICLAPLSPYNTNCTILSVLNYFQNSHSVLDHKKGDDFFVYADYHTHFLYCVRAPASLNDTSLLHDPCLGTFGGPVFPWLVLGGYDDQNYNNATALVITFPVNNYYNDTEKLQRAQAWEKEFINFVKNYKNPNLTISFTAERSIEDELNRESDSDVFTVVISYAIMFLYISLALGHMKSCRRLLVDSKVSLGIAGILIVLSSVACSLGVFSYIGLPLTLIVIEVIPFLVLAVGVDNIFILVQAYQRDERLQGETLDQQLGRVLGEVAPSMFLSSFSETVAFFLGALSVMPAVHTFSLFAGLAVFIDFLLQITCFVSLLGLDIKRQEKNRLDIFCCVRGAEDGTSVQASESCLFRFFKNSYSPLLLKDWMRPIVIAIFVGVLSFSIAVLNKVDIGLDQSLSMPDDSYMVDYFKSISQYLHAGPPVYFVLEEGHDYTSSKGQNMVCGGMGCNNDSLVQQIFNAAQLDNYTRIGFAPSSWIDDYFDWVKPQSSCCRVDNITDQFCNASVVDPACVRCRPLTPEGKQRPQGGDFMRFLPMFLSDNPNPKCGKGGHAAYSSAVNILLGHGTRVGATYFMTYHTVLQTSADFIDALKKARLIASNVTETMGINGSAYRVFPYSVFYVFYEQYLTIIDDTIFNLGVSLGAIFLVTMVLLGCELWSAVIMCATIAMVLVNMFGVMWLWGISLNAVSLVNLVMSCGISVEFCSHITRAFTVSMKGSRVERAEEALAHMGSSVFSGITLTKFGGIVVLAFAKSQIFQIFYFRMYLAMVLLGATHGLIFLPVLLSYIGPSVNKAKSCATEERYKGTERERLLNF
The assay is described as follows: Binding affinity to human NPC1 expressed in LE/LY membrane of CHO cells at 25 uM by immunoblotting. Format: cell membranes. Summed up: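 Purified late endosome/lysosome membranes came from NPC1-null CHO cells and CHO cells overexpressing human NPC1. […] Cross-linked proteins were click-labelled with Alexa Fluor 488 azide and detected by anti-Alexa 488 immunoblot. NPC1 was confirmed by anti-NPC1 immunoprecipitation and immunoblot.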
A general note: A western blot detects proteins with antibodies after separation by electrophoresis.

Take `COC(=O)c1ccc(COc2ccccc2CN2CCN(C(=O)CNC(=O)CC34CC5CC(CC(C5)C3)C4)CC2)cc1`: the inhibition result in assay [1] was “Active”. The inhibition result (in assay [2]; in the assay on Lassa virus) was “inactive” in each case. In the assay on Ebolavirus, it took 0.02 µM to reach half-maximal inhibition (IC50).

On to `O=C(CC12CC3CC(CC(C3)C1)C2)NCC(=O)N1CCC(Cc2ccccc2)CC1`, for which the inhibition entry in assay [1] is “Active”. In the assay on Ebolavirus, the concentration for half-maximal inhibition (IC50) (in general, the point on the concentration scale where inhibition reaches its midpoint) is 1.3 µM. With `O=C(CC12CC3CC(CC(C3)C1)C2)NCC(=O)N1CCN(Cc2ccccc2)CC1`, the inhibition entry in assay [1] was “Active”. Further, half-maximal inhibition in the assay with Ebolavirus (IC50) was put at 1.3 µM. Take `C#Cc1ccc(COc2ccc(N=[N+]=[N-])cc2CN2CCN(C(=O)CNC(=O)CC34CC5CC(CC(C5)C3)C4)CC2)cc1`: the inhibition result in assay [1] was “Active”. In addition, the result in assay [3] was Active. As to `O=C(CC12CC3CC(CC(C3)C1)C2)NCCC(=O)N1CCN(Cc2ccccc2)CC1`, the inhibition entry in assay [1] is “Active”. In addition, 17 µM corresponded to half-maximal inhibition in the assay with Ebolavirus (IC50). `CN(C)C(=O)c1ccc(COc2ccccc2CN2CCN(C(=O)CNC(=O)CC34CC5CC(CC(C5)C3)C4)CC2)cc1`: the half-maximal inhibitory concentration (IC50) in the assay with Ebolavirus amounted to 3.3 µM. Consider `N#Cc1ccc(COc2ccccc2CN2CCN(C(=O)CNC(=O)CC34CC5CC(CC(C5)C3)C4)CC2)cc1`, for which, in the assay on Ebolavirus, the IC50 came to 4.4 µM. The IC50 values of the last two molecules are within 1.5-fold of each other. In the case of `O=C(CC12CC3CC(CC(C3)C1)C2)NCCCC(=O)N1CCN(Cc2ccccc2)CC1`, the midpoint of inhibition in the assay on Ebolavirus, the IC50, lay at 22 µM. Regarding `O=C(CC12CC3CC(CC(C3)C1)C2)NCC(=O)N1CCN(Cc2cccc(C(=O)O)c2)CC1`, the IC50 with Ebolavirus was > 40 µM. Same read-out and setting: as for `O=C(CC12CC3CC(CC(C3)C1)C2)NCC(=O)N1CCN(Cc2ccccc2C(=O)O)CC1`, the figure is > 40 µM; as for `O=C(CC12CC3CC(CC(C3)C1)C2)NCC(=O)N1CCN(Cc2ccccc2C(F)(F)F)CC1`, 1.8 µM.
